In brackets after ≈: the same amount, converted by molar mass.
What was measured:
[1] = Plasma concentration in moderately obese adult human at 4 mg/kg, iv administered as single dose 30 mins infusion measured after 24 hrs; format: ADME, organism-based; design: dose 4 mg/kg, route intravenous
[2] = Plasma concentration in young healthy human at 4 mg/kg, iv administered as single dose 30 mins infusion measured after 24 hrs; format: ADME, organism-based; design: dose 4 mg/kg, route intravenous
[3] = Cmax in healthy human at 4 mg/kg, iv administered as single dose 30 mins infusion; format: ADME, organism-based; design: dose 4 mg/kg, route intravenous; details: in vivo
[4] = Apparent volume of distribution during terminal phase in healthy human subjects at 12 mg/kg, iv administered as 30 mins infusion every 24 hrs measured on day 4; format: ADME, organism-based; design: dose 12 mg/kg, route intravenous; details: in vivo
[5] = Unbound fraction in healthy human plasma at 6 mg/kg, iv administered as 30 mins infusion every 24 hrs measured on day 1; format: ADME, organism-based; design: dose 6 mg/kg, route intravenous
[6] = Cmax in cancer patient with neutropenic fever at 6 mg/kg, iv administered as 30 mins infusion every 24 hrs; format: ADME, organism-based; design: dose 6 mg/kg, route intravenous; details: human, in vivo
How it was run: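 First 6 mg/kg dose given over 30 min IV (q24h) to 29 neutropenic febrile adult cancer patients. Serial plasma was taken predose, at end of infusion, and at 0.5–24 h. Total concentration was measured by validated HPLC (limit of detection 1 μg/ml). Cmax is the observed peak value, reported as mean ± SD and range.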

[7] = Plasma protein binding in human after 8 hrs; format: ADME, cell-free; details: read-out: PPB (converted)
How it was run: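 Neutropenic-fever oncology patients received 6 mg/kg IV daptomycin; serum was drawn 0.5, 2 and 8 h after the end of infusion. Free drug was obtained by ultrafiltration (30,000-MW cutoff) and quantified by HPLC against a saline-matrix curve of 0.25–100 μg/ml, with total plasma drug also measured. Percent bound was (total − free)/total × 100; results are given as mean ± SD.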

Staphylococcus = assay: Antimicrobial activity against Staphylococcus; format: functional
Enterococcus = assay: Antimicrobial activity against Enterococcus; format: functional
[8] = Apparent volume of distribution during terminal phase in healthy human subjects at 10 mg/kg, iv administered as 30 mins infusion every 24 hrs measured on day 1; format: ADME, organism-based; design: dose 10 mg/kg, route intravenous; details: in vivo
[9] = Apparent volume of distribution during terminal phase in healthy human at 8 mg/kg, iv administered as 30 mins infusion every 24 hrs measured on day 1; format: ADME, organism-based; design: dose 8 mg/kg, route intravenous; details: in vivo
[10] = Apparent volume of distribution during terminal phase in healthy human at 6 mg/kg, iv administered as 30 mins infusion every 24 hrs measured on day 1; format: ADME, organism-based; design: dose 6 mg/kg, route intravenous; details: in vivo
[11] = Renal clearance in nonobese human at 4 mg/kg, iv administered as single dose 30 mins infusion; format: ADME, organism-based, Kidney; design: dose 4 mg/kg, route intravenous; details: in vivo, read-out: CL_renal (converted)
[12] = Renal clearance in nonobese adult human at 4 mg/kg, iv administered as single dose 30 mins infusion; format: ADME, organism-based, Kidney; design: dose 4 mg/kg, route intravenous; details: in vivo, read-out: CL_renal (converted)
[13] = Renal clearance in old healthy human at 4 mg/kg, iv administered as single dose 30 mins infusion; format: ADME, organism-based, Kidney; design: dose 4 mg/kg, route intravenous; details: in vivo, read-out: CL_renal (converted)
[14] = Renal clearance in young healthy human at 4 mg/kg, iv administered as single dose 30 mins infusion; format: ADME, organism-based, Kidney; design: dose 4 mg/kg, route intravenous; details: in vivo, read-out: CL_renal (converted)
[15] = Half life in young healthy human at 4 mg/kg, iv administered as single dose 30 mins infusion; format: ADME, organism-based; design: dose 4 mg/kg, route intravenous; details: in vivo
[16] = AUC (0 to infinity) in adult human with hepatic impairment at 6 mg/kg, iv administered as single dose 30 mins infusion; format: ADME, organism-based; design: time infinity, dose 6 mg/kg, route intravenous; details: plasma
[17] = AUC (0 to infinity) in healthy human subjects at 12 mg/kg, iv administered as 30 mins infusion every 24 hrs measured on day 1; format: ADME, organism-based; design: time infinity, dose 12 mg/kg, route intravenous; details: plasma
[18] = AUC (0 to infinity) in healthy human at 4 mg/kg, iv administered as 30 mins infusion every 24 hrs measured on day 7; format: ADME, organism-based; design: time infinity, dose 4 mg/kg, route intravenous; details: plasma
[19] = AUC (0 to infinity) in healthy human at 4 mg/kg, iv administered as 30 mins infusion every 24 hrs measured on day 1; format: ADME, organism-based; design: time infinity, dose 4 mg/kg, route intravenous; details: plasma
[20] = Cmax in healthy human subjects at 12 mg/kg, iv administered as 30 mins infusion every 24 hrs measured on day 14; format: ADME, organism-based; design: dose 12 mg/kg, route intravenous; details: in vivo
[21] = Cmax in healthy human subjects at 10 mg/kg, iv administered as 30 mins infusion every 24 hrs measured on day 4; format: ADME, organism-based; design: dose 10 mg/kg, route intravenous; details: in vivo
[22] = Cmax in healthy human subjects at 12 mg/kg, iv administered as 30 mins infusion every 24 hrs measured on day 1; format: ADME, organism-based; design: dose 12 mg/kg, route intravenous; details: in vivo
[23] = Cmax in healthy human subjects at 10 mg/kg, iv administered as 30 mins infusion every 24 hrs measured on day 1; format: ADME, organism-based; design: dose 10 mg/kg, route intravenous; details: in vivo
[24] = Cmax in healthy human at 6 mg/kg, iv administered as 30 mins infusion every 24 hrs measured on day 7; format: ADME, organism-based; design: dose 6 mg/kg, route intravenous; details: in vivo
[25] = Drug excretion in adult human with hepatic impairment urine assessed as unchanged drug at 6 mg/kg, iv administered as single dose 30 mins infusion; format: ADME, organism-based; design: dose 6 mg/kg, route intravenous; details: read-out: Drug uptake
[26] = Drug excretion in old healthy human urine assessed as unchanged drug at 4 mg/kg, iv administered as single dose 30 mins infusion; format: ADME, organism-based; design: dose 4 mg/kg, route intravenous; details: read-out: Drug uptake
[27] = Mean residence time in adult human with hepatic impairment at 6 mg/kg, iv administered as single dose 30 mins infusion; format: ADME, organism-based; design: dose 6 mg/kg, route intravenous; details: in vivo
[28] = Mean residence time in young healthy human at 4 mg/kg, iv administered as single dose 30 mins infusion; format: ADME, organism-based; design: dose 4 mg/kg, route intravenous; details: in vivo
[29] = Apparent volume of distribution in old healthy human at 4 mg/kg, iv administered as single dose 30 mins infusion; format: ADME, organism-based; design: dose 4 mg/kg, route intravenous; details: in vivo
Homo sapiens [30] = assay: Volume of distribution at steady state in healthy human at 4 mg/kg, iv administered as single dose 30 mins infusion; format: ADME, organism-based; design: dose 4 mg/kg, route intravenous; details: in vivo, 0.5 h
[31] = Clearance in nonobese human subjects at 4 mg/kg, iv administered as single dose 30 mins infusion; format: ADME, organism-based; design: dose 4 mg/kg, route intravenous; details: in vivo
[32] = Clearance in moderately obese adult human at 4 mg/kg, iv administered as single dose 30 mins infusion; format: ADME, organism-based; design: dose 4 mg/kg, route intravenous; details: in vivo
Homo sapiens [33] = assay: Unbound clearance in healthy human at 4 mg/kg, iv administered as 30 mins infusion every 24 hrs measured on day 1; format: ADME, organism-based; design: dose 4 mg/kg, route intravenous; details: in vivo
[34] = Clearance in healthy human subjects at 12 mg/kg, iv administered as 30 mins infusion every 24 hrs measured on day 4; format: ADME, organism-based; design: dose 12 mg/kg, route intravenous; details: in vivo
[35] = Clearance in healthy human subjects at 8 mg/kg, iv administered as 30 mins infusion every 24 hrs measured on day 4; format: ADME, organism-based; design: dose 8 mg/kg, route intravenous; details: in vivo
[36] = Clearance in healthy human subjects at 6 mg/kg, iv administered as 30 mins infusion every 24 hrs measured on day 4; format: ADME, organism-based; design: dose 6 mg/kg, route intravenous; details: in vivo
[37] = Clearance in healthy human subjects at 10 mg/kg, iv administered as 30 mins infusion every 24 hrs measured on day 1; format: ADME, organism-based; design: dose 10 mg/kg, route intravenous; details: in vivo
[38] = Clearance in healthy human subjects at 8 mg/kg, iv administered as 30 mins infusion every 24 hrs measured on day 1; format: ADME, organism-based; design: dose 8 mg/kg, route intravenous; details: in vivo
[39] = Half life in healthy human subjects at 10 mg/kg, iv administered as 30 mins infusion every 24 hrs measured on day 14; format: ADME, organism-based; design: dose 10 mg/kg, route intravenous; details: in vivo
[40] = Half life in healthy human subjects at 10 mg/kg, iv administered as 30 mins infusion every 24 hrs measured on day 4; format: ADME, organism-based; design: dose 10 mg/kg, route intravenous; details: in vivo
[41] = Half life in healthy human subjects at 8 mg/kg, iv administered as 30 mins infusion every 24 hrs measured on day 1; format: ADME, organism-based; design: dose 8 mg/kg, route intravenous; details: in vivo
[42] = Half life in healthy human at 8 mg/kg, iv administered as 30 mins infusion every 24 hrs measured on day 7; format: ADME, organism-based; design: dose 8 mg/kg, route intravenous; details: in vivo
[43] = Half life in healthy human at 8 mg/kg, iv administered as 30 mins infusion every 24 hrs measured on day 1; format: ADME, organism-based; design: dose 8 mg/kg, route intravenous; details: in vivo

For `CCCCCCCCCC(=O)N[C@@H](Cc1c[nH]c2ccccc12)C(=O)N[C@H](CC(N)=O)C(=O)N[C@@H](CC(=O)O)C(=O)N[C@@H]1C(=O)NCC(=O)N[C@@H](CCCN)C(=O)N[C@@H](CC(=O)O)C(=O)N[C@H](C)C(=O)N[C@@H](CC(=O)O)C(=O)NCC(=O)N[C@H](CO)C(=O)N[C@@H]([C@H](C)CC(=O)O)C(=O)N[C@@H](CC(=O)c2ccccc2N)C(=O)O[C@@H]1C`, the concentration at 24 h [1] was 3.44 µg/mL, the concentration at 24 h [2] was under 3.3 µg/mL and the Cmax [3] was 77.5 µg/mL. The Vd [4] was 0.0976 L/kg, the fraction unbound at 1 day [5] was 0.07 and the Cmax [6] was 48.9 µg/mL. It also gave a fraction unbound at 8 h [7] of 0.068, an MIC90 (Staphylococcus) of under 1 µg/mL and an MIC90 (Enterococcus) of 2 µg/mL (≈ 1.23 µM). For the same molecule, the Vd [8] was 0.117 L/kg, the Vd [9] was 0.099 L/kg and the Vd [10] was 0.096 L/kg. For the same molecule, the CL renal at 0.5 h [11] was 0.098 mL/min/kg, the CL renal at 0.5 h [12] was 0.139 mL/min/kg and the CL renal at 0.5 h [13] was 0.0712 mL/min/kg. It also gave a CL renal at 0.5 h [14] of 0.12 mL/min/kg, a half-life [15] of 6.79 h and an AUC(0-inf) [16] of 867 µg·h/mL. For the same molecule, the AUC(0-inf) [17] was 1270 µg·h/mL, the AUC(0-inf) [18] was 494 µg·h/mL and the AUC(0-inf) [19] was 425 µg·h/mL. For the same molecule, the Cmax [20] was 182 µg/mL, the Cmax [21] was 141 µg/mL and the Cmax [22] was 165 µg/mL. The Cmax [23] was 130 µg/mL, the Cmax [24] was 98.6 µg/mL and the dose excreted at 0.5 h [25] was 49.3%. For the same molecule, the dose excreted at 0.5 h [26] was 34.3%, the MRT [27] was 12 h and the MRT [28] was 9.05 h. The Vd [29] was 0.17 L/kg, the Vdss (Homo sapiens [30]) was 6057 mL and the clearance [31] was 0.2 mL/min/kg. For the same molecule, the clearance [32] was 0.271 mL/min/kg, the CL (Homo sapiens [33]) was 1.41 mL/min/kg and the clearance [34] was 0.15 mL/min/kg. For the same molecule, the clearance [35] was 0.15 mL/min/kg, the clearance [36] was 0.152 mL/min/kg and the clearance [37] was 0.165 mL/min/kg. It also gave a clearance [38] of 0.168 mL/min/kg, a half-life [39] of 7.9 h and a half-life [40] of 7.9 h. It also gave a half-life [41] of 7.3 h, a half-life [42] of 9 h and a half-life [43] of 9.6 h.

— ChEMBL document CHEMBL1649119, “Daptomycin pharmacokinetics in adult oncology patients with neutropenic fever” (Antimicrob Agents Chemother, 2009)
